# OXTR potentiate: human OXTR potentiators, primary screen, fluorescence, CHO-OTR cells, Fluo-8 calcium | Oxytocin receptor (Homo sapiens), P30559 | Fluo-8 calcium fluorescence, potentiator mode; 0% = oxytocin EC15, 100% = EC100 | activation, % at 3 µM | 0.061% of 320,000 active;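 active = activation above that plate's cutoff, the mean activation of tested compounds plus 3 SD, cut at about 6.6% in these data, passing the limit was not always enough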;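 note: 100% uses oxytocin at 75 nM as the full agonist control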
# Target sequence (P30559 whole entry, looked up): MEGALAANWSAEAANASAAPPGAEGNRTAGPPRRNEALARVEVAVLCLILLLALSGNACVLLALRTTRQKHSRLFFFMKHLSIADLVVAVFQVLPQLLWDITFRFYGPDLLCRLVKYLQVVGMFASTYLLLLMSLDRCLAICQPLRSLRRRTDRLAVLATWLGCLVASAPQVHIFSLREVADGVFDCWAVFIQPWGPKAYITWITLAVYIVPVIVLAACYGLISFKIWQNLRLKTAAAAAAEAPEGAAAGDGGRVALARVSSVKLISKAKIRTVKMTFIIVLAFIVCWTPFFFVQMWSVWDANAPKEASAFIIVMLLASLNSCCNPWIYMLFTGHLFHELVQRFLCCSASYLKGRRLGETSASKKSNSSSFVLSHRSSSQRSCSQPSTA
#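 Assay system: CHO cell line stably expressing human OTR | Also added: Oxytocin at about EC15, sub-maximal agonist stimulus | Times: Compound 6 min at room temperature before oxytocin, 100 s read | Measured by: Fluo-8 intracellular calcium fluorescence, ex 470-495, em 515-575 nm | Controls: EC15 oxytocin alone as 0%, 75 nM oxytocin as 100%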
# OX1R antag-1: antagonists of human orexin 1 receptor (OX1R). Orexin/Hypocretin receptor type 1 (Homo sapiens), O43613. inhibition, % at 6.6 µM. AID 485270, 2010. OX1R-expressing cells, FRET antagonist read-out. 1.8% of 330,000 active; in the data active = inhibition mostly above about 38%, no sharp cut-off; inactive = mostly below about 40%;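 note: 0% = agonist challenge alone and 100% = reference antagonist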
# OX1R antag-2: OX1R (HCRTR1) antagonists, primary screen, fluorescence, CHO/OX1R cells, Fluo-8 calcium, orexin A; AID 434989, 2010; Orexin/Hypocretin receptor type 1 (Homo sapiens), O43613; 0.43% of 330,000 active; Fluo-8 calcium fluorescence; inhibition, % at 5 µM;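 active = inhibition above its plate's threshold, mean inhibition of all tested compounds on the plate plus 3 SD, cut at about 37% in these data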;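 note: 0% = orexin A challenge wells and 100% = SB-334867-A antagonist wells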
# OXTR ag: human OXTR agonists, primary screen, fluorescence, CHO-OTR cells, Fluo-8 calcium | Oxytocin receptor (Homo sapiens), P30559 | Fluo-8 calcium fluorescence; normalized: DMSO 0%, oxytocin 100% | activation, % at 3 µM | 0.32% of 320,000 active;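 active = activation above the mean of all tested compounds plus 3 SD, cutoff set per screening run, cut at about 20% in these data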;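 note: peak over basal fluorescence ratio from a 100 s FLIPR kinetic read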
# V1aR counter: agonists of human V1a receptor, primary screen, counter-screen for OXTR agonist project, fluorescence, CHO-V1R cells; AID 2797, 2010; 0.25% of 320,000 active; Fluo-8 calcium fluorescence, agonist mode; 0% DMSO, 100% 3 nM vasopressin; activation, % at 3 µM;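 active = activation above the mean activation of all tested compounds plus 3 SD, per screening run, cut at about 20% in these data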;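 note: signal is peak over basal fluorescence ratio across a 100 second FLIPR read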
# CHO parental Ca: ATP-evoked calcium signal inhibitors, parental CHO, primary screen, counter-screen for OX1R antagonist project, cell-based, fluorescence, Fluo-8 calcium dye. parental CHO-K1, ATP-induced calcium, Fluo-8 fluorescence. inhibition, % at 5.6 µM. 0.63% of 330,000 active. AID 463079, 2010;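 active = inhibition above that plate's mean sample inhibition plus 3 SD, cut at about 26% in these data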;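 note: 0% = ATP-challenged DMSO wells and 100% = DMSO wells without ATP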
#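 Material: parental CHO cells / Compound: single nominal dose of 5.6 µM per compound / Signal: Fluo-8 fluorescence / Replicates: singlicate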
# An asterisk follows results filed as active. Shown are actives, neighbours in structure and some others; about 2.7% of the full set was active somewhere.
SMILES,OXTR potentiate,OX1R antag-1,OX1R antag-2,OXTR ag,V1aR counter,CHO parental Ca
COCc1ccc(C(=O)Nc2cccc(S(=O)(=O)N(C)c3ccccc3)c2)cc1,-11.8,15.0,-19.5,10.6,6.9,-1.7
CCOc1ccc(CCNC(=O)CS(=O)Cc2nc(-c3ccccc3Cl)oc2C)cc1OCC (stereo unspecified),-3.8,72.1*,17.6,-0.8,0.2,-25.5
Cc1cccc2cc(C#N)c(SCC(=O)N3CC(=O)Nc4ccccc43)nc12,-8.5,70.6*,14.3,1.1,3.9,0.1
O=C(NCCc1ccccc1)C(NS(=O)(=O)c1cccc2nsnc12)c1ccccc1 (stereo unspecified),-6.8,73.5*,-14.7,-2.4,-0.3,-17.9
CCOC(=O)C1CCN(C(c2cccnc2)c2c(NC(=O)c3ccco3)sc(C)c2C)CC1 (stereo unspecified),12.2*,7.7,-34.9,-1.9,-0.7,-7.9
CN(NS(=O)(=O)c1ccc(Cl)cc1)c1nc(C(F)(F)F)nc2ccccc12,-11.2,55.3*,-20.7,10.7,8.8,4.0
Cc1cccc(NC(=O)C2CCN(S(=O)(=O)c3cccc4nsnc34)CC2)c1,-6.0,31.2,4.3,1.7,2.2,3.8
O=C1c2sc3nc4ccccc4n3c2C(=O)N1c1ccccc1Cl,-14.5,64.0*,-25.2,2.9,2.5,-29.1
O=c1c2ccccc2nc(/C=C/c2ccccc2)n1CCCO,2.4,14.9,-24.0,-1.0,7.0,-19.1
CC1(CC(=O)N/N=C/c2cc([N+](=O)[O-])c(O)cc2O)OCCO1,6.3,52.3*,-2.3,0.8,-0.1,-2.4
CC(=O)N(C)c1ccc(N=NC2C(=O)N(C(N)=S)N=C2C)cc1 (stereo unspecified),-0.7,62.3*,-3.1,1.9,-0.6,-5.2
CCOC(=O)c1cnc(-c2ccccc2)nc1N1CCOCC1,5.8,14.5,-21.6,-2.0,-0.7,-21.6
CN(C)CCNC(=O)C1CCN(S(=O)(=O)c2ccc3ccccc3c2)CC1,8.0,27.0,-1.4,0.3,1.7,2.8
COc1ccc(NC(=O)c2cccc(NC(=O)c3ccccc3)c2)c(OC)c1,-5.3,11.6,-22.5,-2.3,-0.6,-17.0
O=C(CN1CCCC1c1ccc2c(c1)OCCO2)NC(=O)Nc1ccccc1 (stereo unspecified),-4.8,23.3,-5.8,-1.3,1.4,-11.4
Cc1ccc2nccc(C(=O)N3CCCC(Nc4ccc(C)c(C)c4)C3)c2c1 (stereo unspecified),-4.1,37.5*,26.6,0.1,1.8,-30.9
Cc1ccc2c(c1)n([O-])c1c([n+]2=O)CCCC1,-0.7,28.9,-9.2,-0.4,1.0,-0.8
O=C(CN1C(=O)NC2(CCCCCCC2)C1=O)Nc1ccc(OC(F)F)cc1,-3.9,8.8,-4.1,-1.1,-0.9,-17.7
Cc1ccc(C(=O)Sc2cccccc2=O)cc1,-14.6,7.8,53.0*,6.4,6.1,53.8*
CC(C)(C)c1ccc(C(=O)Nc2cccnc2)cc1,1.9,9.3,5.3,0.1,0.1,9.8
COc1ccc(Nc2sc(C(=O)c3ccc(Cl)cc3)c(N)c2C(=O)Nc2ccccc2OC)cc1,-26.0,0.1,100.9*,47.2*,40.3*,70.6*
COc1ccc(CCNC(=O)CCS(=O)(=O)c2cccc3nsnc23)cc1OC,-11.8,76.7*,-18.5,0.7,0.6,-15.9
N#C/C(=C/c1ccc(Sc2nc3ccccc3[nH]2)o1)c1cccc(F)c1,-11.2,58.8*,6.7,7.1,6.9,-2.7
CN(CC(=O)Nc1cccc(F)c1)C(=O)c1ccccc1Sc1ccccc1C#N,-10.6,32.8*,14.0,4.2,7.1,-21.1
COc1ccc2[nH]c3c(N4CCc5ccccc5C4)ncnc3c2c1,-16.5,51.7,12.1,7.3,9.3,15.2
SMILES,OXTR potentiate,OX1R antag-1,OX1R antag-2,OXTR ag,V1aR counter,CHO parental Ca
CCOc1cc(/C=C2\SC(=S)N(Nc3ccccc3)C2=O)ccc1O,-17.6,18.1,19.0,47.2*,26.6*,32.6
COc1ccc2c(C(=O)NCc3ccc4c(c3)OCO4)c(-c3ccc(S(C)(=O)=O)cc3)sc2c1,-7.3,4.6,1.4,0.7,1.5,-2.1
Cc1ccc(S(=O)(=O)/C(C#N)=C/c2c(Oc3ccc(Cl)cc3)nc3c(C)cccn3c2=O)cc1,-2.6,11.5,-10.5,1.2,0.2,-9.9
COc1cc(Cl)c(C)cc1NC(=O)CN(C)C1CCS(=O)(=O)C1 (stereo unspecified),-5.2,2.7,-18.9,2.1,1.5,-15.8
CCC(CC)C(=O)Nc1cccc(C(=O)Nc2ccc(S(=O)(=O)Nc3ccc(C)cc3)cc2)c1,-5.8,54.4*,54.7*,-0.2,2.5,10.5
CCn1cc(/C=C/c2cc[n+](C)cc2)c2ccccc21,-14.8,45.1*,-17.8,9.0,8.9,-4.2
COc1ccc(CSC2=CS(=O)(=O)c3ccccc3N2)cc1,-12.3,10.4,-32.6,1.0,2.9,-11.3
Cc1sc2ncnc(NCC(O)c3ccc([N+](=O)[O-])cc3)c2c1C (stereo unspecified),-14.9,27.9,13.1,9.1,11.4,35.3*
CC/C(=N\NC(=O)c1cc(C2CC2)[nH]n1)c1ccccc1,0.9,6.1,-1.1,-0.7,0.0,6.3
C=CCN1C(=O)C(CC(=O)O)SC1=Nc1ccc(C(=O)O)cc1 (stereo unspecified),-5.8,14.1,-2.0,-0.2,1.2,3.3
Cc1ccc(C)c(OCCC(=O)N2CCN(S(=O)(=O)c3cc(C)ccc3C)CC2)c1,-2.7,11.0,-35.8,-0.4,0.2,-29.0
COc1cc2c(cc1OC)C(c1ccccc1)N(C(=O)c1ccco1)CC2 (stereo unspecified),0.3,33.0*,2.9,-0.5,-1.1,-12.8
COc1ccccc1N1CCN(C(=O)c2ccccc2N(C)S(=O)(=O)c2ccc(C)cc2)CC1,-6.1,29.7,-30.7,-0.1,5.2,-24.8
C[n+]1ccn(CC(=O)c2cccs2)c1,-0.1,18.3,-2.2,0.1,0.8,-2.5
Cc1ccc2nc3ccc(N4CCCCCCC4)nn3c(=O)c2c1,-9.9,56.2,-25.6,-2.3,-0.8,-9.7
CCOc1cc(CNc2ccc3cn[nH]c3c2)ccc1OC,-0.2,7.6,-35.4,0.1,0.1,-11.8
CC(C)(C)C1=CC(O)(c2ccccc2)C=C(C(C)(C)C)C1=O,-15.0,5.6,4.1,-1.4,0.1,-11.8
O=C(Nc1ccnn1C1CCN(Cc2ccc(O)c(Cl)c2)CC1)C1CCCC1,-10.1,14.3,-4.6,-0.3,1.2,1.8

# Screening results: PubChem, The Scripps Research Institute Molecular Screening Center
